Data set [1] is described as follows: (§1) Cytotoxicity against Swiss mouse peritoneal macrophages assessed as reduction in cell viability incubated for 48 hrs by MTT assay. Type of data set: cell-based, Peritoneal macrophage. Particulars: Swiss, peritoneal macrophages, read-out: LC50. In short, it runs like this: (§2)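 Peritoneal cells harvested in RPMI 96 h after 3% thioglycolate (1 mL) in male Swiss mice (18-20 g). Plated at 10^5 cells/well in RPMI 1640 with 10% FBS and 2 mM glutamine. After 24 h, exposed to compound up to 200 µM, 48 h, 37 °C, 5% CO2. MTT 0.45 mg/mL added for 4 h, OD at 570. LC50 derived; at least 2 runs in triplicate.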
In general terms: Formazan colour is commonly taken as a measure of viable cells.

The subject of data set [2] is Leishmania amazonensis. Briefly: Antileishmanial activity against Leishmania amazonensis LTB0016 amastigotes assessed as induction of parasite morality incubated for 48 hrs by Alamar blue dye based assay relative to control. Type of data set: functional, organism-based. Particulars: LTB0016, 48 h. In short, it runs like this: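 Free amastigotes (LTB0016) were purified by mechanical dissociation in RPMI from paw skin lesions of male Swiss Webster mice 30 days after s.c. infection with 10^6 amastigotes. Parasites at 10^6/well were exposed to compounds up to 30 µM for 48 h at 32 °C in 5% CO2. AlamarBlue (10%) was then added for 24 h at 32 °C and OD read at 570-600 nm. Final DMSO was ≤0.6%.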

For data set [3], the target named is Arginase (Leishmania amazonensis) (UniProt O96394). In words: Inhibition of recombinant Leishmania amazonensis arginase expressed in Escherichia coli at 100 uM using L-arginine as substrate relative to control. In short, it runs like this:
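Recombinant LaARG was expressed in E. coli. Single-point screen: 100 µM compound with 50 mM L-arginine in 50 mM CHES, pH 9.5. DMSO stocks (70 mM) were diluted to 1 mM in deionized water before assay. Run in triplicate in two independent experiments.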

The target is the same in data set [4]. In words: Competitive inhibition of recombinant Leishmania amazonensis arginase expressed in Escherichia coli using 25 to 100 mM L-arginine levels.
The target in data set [5] is T1, Arginase (Leishmania amazonensis, UniProt O96394). Briefly: Inhibition of recombinant Leishmania amazonensis arginase expressed in Escherichia coli using L-arginine as substrate. A digest of the protocol: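 Recombinant E. coli-expressed LaARG was run with L-arginine at 25, 50 and 100 mM separately. Inhibitor was 200 to 0.05 µM by 4-fold serial dilution, in triplicate in two independent experiments. IC50 came from nonlinear sigmoidal regression of log dose versus enzyme activity; reported IC50 values are at 50 mM substrate.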

In data set [6] the target is Arginase (Leishmania amazonensis) (UniProt O96394). Briefly: Uncompetitive inhibition of recombinant Leishmania amazonensis arginase expressed in Escherichia coli assessed as dissociation constant for ternary complex enzyme-substrate-inhibitor using L-arginine as substrate by Dixon or Cornish-Bowden plot analysis. A digest of the protocol: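 Kinetics on recombinant LaARG used L-arginine at 25, 50 and 100 mM, each with three inhibitor concentrations. Points are the mean of three independent experiments run in duplicate. Mechanism came from linear-regression Dixon and Cornish-Bowden plots. Kis (ESI complex dissociation constant) was taken from the intersection of lines on the Cornish-Bowden plot.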

The test system of data set [7] is Leishmania amazonensis. Briefly: Antileishmanial activity against Leishmania amazonensis LTB0016 amastigotes assessed as induction of parasite morality at 30 uM incubated for 48 hrs by Alamar blue dye based assay relative to control. Particulars: LTB0016, 48 h. Type of data set: functional. In short, it runs like this: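 Amastigotes purified by mechanical dissociation in RPMI from paw skin lesions of male Swiss Webster mice 30 days after subcutaneous infection with 10^6 amastigotes. Parasites at 10^6/well exposed 48 h at 32 °C, 5% CO2, with compound up to 30 µM (DMSO ≤0.6% final). Then 24 h with 10% AlamarBlue, OD read at 570-600 nm; pentamidine as reference.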

The next data set relates to Peritoneal macrophage. The description is as §1. Type of data set: cell-based. Particulars: peritoneal macrophage, 48 h. A digest of the protocol:
as §2

Data set [8] addresses T1, Arginase. Briefly: Non-competitive inhibition of Leishmania amazonensis arginase using L-arginine as substrate incubated for 15 mins.

Calls of active or inactive are those of the source. The calls are words filed in the database; no cut-off is given here.

One may read the EC50 as the concentration needed to bring the measured effect to its halfway point. Consider `N=C(N)c1ccc(OCCCCCOc2ccc(C(=N)N)cc2)cc1` [PENTAMIDINE], for which, in data set [1], the CC50 at 48 h amounted to 17.2 µM. Moreover, in the data set with Leishmania amazonensis [2], the EC50 was 0.8 µM.

Usually inhibition stands for how much of the control response was suppressed. The term IC50 denotes the concentration that gives 50% inhibition. Usually mortality stands for the percentage killed. For the compound `NC(=S)NNc1ncnc2c1cnn2-c1ccc(C(F)(F)F)cc1`, the inhibition in data set [3] amounted to 73.8%. The inhibition entry in data set [4] is “inactive”. Besides, the IC50 on Arginase [5] was found to be 47 µM. In addition, the K in data set [6] was determined as 29 µM. The CC50 at 48 h in data set [1] was > 200 µM. The mortality at 30 µM with Leishmania amazonensis [7] was in the range of 20 to 30%.

As for `N#Cc1ccc(-n2ncc3c(NNC(N)=S)ncnc32)cc1`, in [3], the inhibition was determined as 59.8%. Also, at Arginase [5], the IC50 was determined as 100 µM. Also, in the data set with Peritoneal macrophage, the LC50 result is listed as “Nd(Insoluble)”.

As for `Cc1ccc(-n2ncc3c(NNC(N)=S)ncnc32)cc1`, the inhibition in [3] stood at 42.2%. Besides, the IC50 on Arginase [5] is > 100 µM. Also, the LC50 entry in the data set on Peritoneal macrophage was “Nd(Insoluble)”.

With `NC(=S)NNc1ncnc2c1cnn2-c1ccc(F)cc1`, in [3], the inhibition stood at 36.4%. Moreover, the IC50 at Arginase [5] was > 100 µM. Moreover, in data set [1], the CC50 at 48 h is > 200 µM. Further, the mortality at 30 µM with Leishmania amazonensis [7] is 20 to 30%.

With `NC(=S)NNc1ncnc2c1cnn2-c1ccccc1`, in [3], the inhibition was 74.3%. In addition, the inhibition entry in data set [4] was “inactive”. Also, the IC50 on Arginase [5] was found to be 12 µM. In [6], the K was determined as 8.5 µM. In [1], the CC50 at 48 h was > 200 µM. Further, the mortality at 30 µM in the data set on Leishmania amazonensis [7] was in the range of 20 to 30%.

Usually Ki stands for the equilibrium dissociation constant of an inhibitor or competing ligand from its target. A high value points to weaker binding. On Arginase [8], `Cc1cc(NNC(N)=S)n2nc(C(F)(F)F)nc2n1` gave an IC50 of 16.5 µM and a Ki of 17 µM. The inhibition in data set [3] was 81%. Also, the IC50 on Arginase [5] is 16.5 µM. The K in [6] was 17 µM. For the same compound, in data set [1], the CC50 at 48 h was > 200 µM. Besides, in the data set on Leishmania amazonensis [7], the mortality at 30 µM is 20 to 30%.

For the compound `NC(=S)NNc1ncnc2c1cnn2-c1ccc(Cl)cc1`, the inhibition in [3] stood at 46%. Moreover, the IC50 on Arginase [5] was > 100 µM. Moreover, the CC50 at 48 h in [1] is > 200 µM. Moreover, the mortality at 30 µM in the data set on Leishmania amazonensis [7] is 20 to 30%.

The record behind these values is ChEMBL document CHEMBL4340573, “New pyrazolopyrimidine derivatives as Leishmania amazonensis arginase inhibitors” (Bioorg Med Chem, 2019).
